# Measured values from ChEMBL document CHEMBL1212693, “Dorsomorphin inhibits BMP signals required for embryogenesis and iron metabolism” (Nat Chem Biol, 2008).
# Calls of active or inactive are those of the source. The rule behind the calls is not given here.
# Tests used:
# [1] = tested on: Hep 3B2; assay: Inhibition of BMPR1-mediated hepcidin mRNA expression in IL6-stimulated human Hep3B cells at 10 uM treated 30 mins before IL6 challenge measured after 6 hrs by qRT-PCR analysis; format: cell-based
# How it was run: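 Hep3B cells were incubated in α-MEM with 1% FCS for 6 h, with human IL-6 (100 ng ml−1) or without, together with compound or vehicle. After Trizol RNA extraction, hepcidin and Id1 mRNA were quantified by qRT-PCR. Values were normalised to 18S rRNA or β-actin mRNA, and measurements were in triplicate.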
# [2] = tested on: Mus musculus; assay: Inhibition of iron-dextran conjugate-induced hepcidin mRNA expression in C57BL/6 mouse at 10 mg/kg, iv after 6 hrs by qRT-PCR analysis; format: functional, organism-based; design: dose 10 mg/kg
# [3] = tested on: Mus musculus; assay: Increase in serum iron concentration in C57BL/6 mouse at 10 mg/kg, iv after 24 hrs; format: functional
# [4] = Inhibition of Sprague-Dawley rat AMPK assessed as inhibition of [33P]ATP utilization after 30 mins by scintillation counting
# [5] = organism: Mus musculus; assay: Inhibition of BMPR1-mediated Smad-8 phosphorylation in BMP4-stimulated mouse PASMC at 4 uM treated 30 mins before BMP4 challenge measured after 30 mins by immunoblot analysis
# How it was run: (§1)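 Wild-type mouse PASMCs were kept in RPMI with 0.5% FCS for 24 h. They were preincubated with compound or vehicle for 30 min, then stimulated for 30 min with recombinant BMP2, BMP4, BMP6 or BMP7 at 10 ng ml−1. Lysates in SDS buffer were immunoblotted with anti-phospho-SMAD1/5/8. Total SMAD1 and α-tubulin served as loading controls, and bands were quantified by phosphorimager.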
# [6] = organism: Mus musculus; assay: Inhibition of BMPR1-mediated Smad-5 phosphorylation in BMP7-stimulated mouse PASMC at 4 uM treated 30 mins before BMP7 challenge measured after 30 mins by immunoblot analysis; how it was run: as §1
# [7] = organism: Mus musculus; assay: Inhibition of activin receptor-mediated Smad-2 phosphorylation in activin-stimulated mouse PASMC at => 10 uM treated 30 mins before activin challenge measured after 30 mins by immunoblot analysis
# How it was run: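 PASMCs serum-starved 24 h (0.5% FCS RPMI) were pretreated 30 min with compound at 0.1–20 µM or vehicle. They were then stimulated 30 min with recombinant TGF-β1 or activin A. Phospho-SMAD2 was detected by immunoblot of SDS lysates, and phosphorimager quantification was used.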
# [8] = organism: Mus musculus; assay: Inhibition of BMPR1-mediated Smad-5 phosphorylation in BMP2-stimulated mouse BMPR2 deficient PASMC at 4 uM treated 30 mins before BMP2 challenge measured after 30 mins by immunoblot analysis
# [9] = organism: Mus musculus; assay: Inhibition of BMPR1-mediated Smad-1 phosphorylation in BMP6-stimulated mouse BMPR2 deficient PASMC at 4 uM treated 30 mins before BMP6 challenge measured after 30 mins by immunoblot analysis
# How it was run: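 PASMCs (wild-type or BMPR-II–deficient) were kept 24 h in RPMI with 0.5% FCS, preincubated 30 min with compound or vehicle, then stimulated 30 min with recombinant BMP (10 ng ml−1). Extracts in SDS-lysis buffer were immunoblotted for phospho-SMAD1/5/8, with total SMAD1 and α-tubulin as loading controls. Bands were quantitated by phosphorimager.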
# [10] = organism: Mus musculus; assay: Inhibition of BMPR1-mediated Smad-5 phosphorylation in BMP6-stimulated mouse BMPR2 deficient PASMC at 4 uM treated 30 mins before BMP6 challenge measured after 30 mins by immunoblot analysis
# [11] = organism: Mus musculus; assay: Inhibition of ALK6-mediated Smad-5 phosphorylation in BMPR2 deficient mouse PASMC at 10 uM by immunoblot analysis
# How it was run: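 BMPR-II–deficient mouse PASMCs (RPMI, 10% FBS) transiently transfected with constitutively active ALK2, ALK3 or ALK6 cDNA, or plasmid-only control. Incubated with or without compound (10 µM). Extracts lysed in SDS buffer, run on SDS-PAGE and immunoblotted for phospho-SMAD1/5/8; quantitated by phosphorimager.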
# [12] = tested on: HepG2; assay: Inhibition of BMPR1-mediated hepcidin mRNA expression in BMP2-stimulated human HepG2 cells at 10 uM treated 30 mins before BMP2 challenge measured after 16 hrs by qRT-PCR analysis; format: cell-based
# [13] = organism: Danio rerio; assay: Inhibition of BMPR1 in zebrafish assessed as penetrance of mild embryonic axis dorsalization at 10 uM treated at 2 to 8 hrs post-fertilization measured at 48 hrs; design: scale not given: the % may be the effect or the level left
# How it was run: (§2)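 Compound added at the stated times and concentrations. Gross morphology scored visually at up to 48 h.p.f. for dorsalization of the embryonic axis.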
# [14] = organism: Danio rerio; assay: Inhibition of BMPR1 in zebrafish assessed as severity of embryonic axis dorsalization at 10 uM treated at 4 to 8 hrs post-fertilization measured at 48 hrs; design: scale not given: the % may be the effect or the level left
# [15] = organism: Danio rerio; assay: Inhibition of BMPR1 in zebrafish assessed as severity of embryonic axis dorsalization at 0.2 uM treated at 3 hrs post-fertilization measured at 48 hrs; design: scale not given: the % may be the effect or the level left
# [16] = organism: Danio rerio; assay: Inhibition of BMPR1 in zebrafish assessed as severity of embryonic axis dorsalization at 2 uM treated at 3 hrs post-fertilization measured at 48 hrs; design: scale not given: the % may be the effect or the level left
# [17] = organism: Danio rerio; assay: Inhibition of BMPR1 in zebrafish assessed as penetrance of normal embryonic axis dorsalization at 7.5 uM treated at 3 hrs post-fertilization measured at 48 hrs; design: scale not given: the % may be the effect or the level left
# [18] = organism: Danio rerio; assay: Inhibition of BMPR1 in zebrafish assessed as penetrance of mild embryonic axis dorsalization at 7.5 uM treated at 3 hrs post-fertilization measured at 48 hrs; design: scale not given: the % may be the effect or the level left; how it was run: as §2
# [19] = organism: Danio rerio; assay: Inhibition of BMPR1 in zebrafish assessed as severity of embryonic axis dorsalization at 10 uM treated at 3 hrs post-fertilization measured at 48 hrs; design: scale not given: the % may be the effect or the level left
# [20] = molecular target: Vascular endothelial growth factor receptor 2 (Danio rerio) (UniProt Q5GIT4); assay: Inhibition of KDR in zebrafish assessed as embryonic axis dorsalization at 10 uM treated occasionally at 6 to 8 hrs post-fertilization measured at 48 hrs
# Sequence of Vascular endothelial growth factor receptor 2 (Danio rerio) (Q5GIT4 whole entry): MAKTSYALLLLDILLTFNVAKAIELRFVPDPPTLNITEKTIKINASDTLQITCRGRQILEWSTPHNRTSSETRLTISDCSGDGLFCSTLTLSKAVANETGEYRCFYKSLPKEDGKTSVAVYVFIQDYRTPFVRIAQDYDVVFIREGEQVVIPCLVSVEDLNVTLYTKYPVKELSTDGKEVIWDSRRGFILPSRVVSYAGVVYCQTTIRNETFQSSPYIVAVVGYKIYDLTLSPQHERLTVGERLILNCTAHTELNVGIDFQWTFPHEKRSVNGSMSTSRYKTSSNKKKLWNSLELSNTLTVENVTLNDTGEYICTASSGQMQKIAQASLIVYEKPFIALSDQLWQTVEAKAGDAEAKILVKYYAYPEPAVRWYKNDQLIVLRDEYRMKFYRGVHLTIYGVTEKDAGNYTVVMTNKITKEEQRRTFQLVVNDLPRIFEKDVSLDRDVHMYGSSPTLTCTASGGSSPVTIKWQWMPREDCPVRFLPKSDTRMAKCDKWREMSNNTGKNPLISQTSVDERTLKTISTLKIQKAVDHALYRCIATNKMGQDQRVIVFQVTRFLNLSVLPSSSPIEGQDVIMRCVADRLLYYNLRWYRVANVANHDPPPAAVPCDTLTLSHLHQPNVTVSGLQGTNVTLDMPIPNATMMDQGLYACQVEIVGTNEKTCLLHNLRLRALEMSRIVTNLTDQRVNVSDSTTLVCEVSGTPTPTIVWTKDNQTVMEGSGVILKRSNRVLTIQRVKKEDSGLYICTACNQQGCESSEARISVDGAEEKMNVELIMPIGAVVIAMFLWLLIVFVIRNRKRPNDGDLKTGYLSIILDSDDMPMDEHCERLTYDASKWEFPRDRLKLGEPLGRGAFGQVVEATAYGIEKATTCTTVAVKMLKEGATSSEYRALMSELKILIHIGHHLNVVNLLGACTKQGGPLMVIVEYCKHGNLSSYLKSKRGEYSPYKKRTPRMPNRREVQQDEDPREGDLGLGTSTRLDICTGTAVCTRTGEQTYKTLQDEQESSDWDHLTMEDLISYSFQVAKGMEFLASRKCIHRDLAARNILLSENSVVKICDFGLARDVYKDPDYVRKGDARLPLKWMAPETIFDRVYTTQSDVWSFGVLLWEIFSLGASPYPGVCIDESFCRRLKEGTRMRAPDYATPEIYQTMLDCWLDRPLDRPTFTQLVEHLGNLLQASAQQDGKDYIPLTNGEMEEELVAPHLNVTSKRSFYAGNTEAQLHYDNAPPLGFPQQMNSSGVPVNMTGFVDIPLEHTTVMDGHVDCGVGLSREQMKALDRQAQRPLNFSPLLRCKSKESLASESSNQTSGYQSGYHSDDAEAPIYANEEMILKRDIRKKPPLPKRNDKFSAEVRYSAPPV
# How it was run: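 Newly fertilised WT zebrafish eggs were arrayed in triplicate in E3 buffer and kept at 28.5 °C. Compound (10 µM) was added at 6–8 h.p.f. Gross morphology was inspected visually for dorsalisation or ventralisation of the embryonic axis, with photographs at 36–48 h.p.f.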
# [21] = organism: Danio rerio; assay: Inhibition of BMPR1 in zebrafish assessed as decrease in eve1 expression at 10 uM treated at 18-somite stage measured at 48 hrs
# [22] = organism: Danio rerio; assay: Inhibition of BMPR1 in zebrafish assessed as severity of embryonic axis dorsalization at 10 uM treated continuously from 2 hrs post-fertilization measured after 48 hrs; design: scale not given: the % may be the effect or the level left
# [23] = organism: Danio rerio; assay: Inhibition of BMPR1 in zebrafish assessed as penetrance of moderate embryonic axis dorsalization at 10 uM treated continuously from 6 hrs post-fertilization measured at 48 hrs; design: scale not given: the % may be the effect or the level left; how it was run: as §2
# [24] = organism: Danio rerio; assay: Inhibition of BMPR1 in zebrafish assessed as penetrance of normal embryonic axis dorsalization at 10 uM treated continuously from 10 hrs post-fertilization measured at 48 hrs; design: scale not given: the % may be the effect or the level left
# [25] = organism: Danio rerio; assay: Inhibition of BMPR1 in zebrafish assessed as penetrance of mild embryonic axis dorsalization at 10 uM treated at 2 to 4 hrs post-fertilization measured at 48 hrs; design: scale not given: the % may be the effect or the level left; how it was run: as §2
# [26] = organism: Danio rerio; assay: Inhibition of BMPR1 in zebrafish assessed as penetrance of moderate embryonic axis dorsalization at 10 uM treated at 2 to 4 hrs post-fertilization measured at 48 hrs; design: scale not given: the % may be the effect or the level left; how it was run: as §2
compound,measurement,setting,value
c1cc(-c2cnn3cc(-c4ccc(OCCN5CCCCC5)cc4)cnc23)ccn1 [DORSOMORPHIN],inhibition,[1],Active
same,inhibition,[2],Active
same,Activity,[3],60%
same,Ki,[4],10 µM
same,inhibition,[5],Active
same,inhibition,[6],Active
same,inhibition,[7],Active
same,inhibition,[8],Active
same,inhibition,[9],Active
same,inhibition,[10],Active
same,inhibition,[11],Active
same,inhibition,[12],Active
same,Activity,[13],0%
same,Activity,[14],0%
same,Activity,[15],0%
same,Activity,[16],0%
same,Activity,[17],0%
same,Activity,[18],58%
same,Activity,[19],100%
same,inhibition,[20],inactive
same,inhibition,[21],Active
same,Activity,[22],100%
same,Activity,[23],78%
same,Activity,[24],100%
same,Activity,[25],10%
same,Activity,[26],90%
